Holding throughout (format): nucleic-acid assay
Assay [1] has as its system Nucleic Acid. Description: Binding affinity to 5^-GGAGAAAATACC-3^ sequence of [32P] labeled DNA at 2 uM after 120 mins by DNase1 foot printing. An outline of the steps:
(§1)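 5'-32P-labeled PCR duplexes (158-mer upper strand, 135-mer lower strand) were equilibrated with varying peptide concentrations in 5 mM sodium cacodylate, pH 6.5, at room temperature for 120 min. DNase I (final 0.009 unit/mL, limited to <30% digestion) was added for 10 min at 37 °C. Products were resolved on denaturing 8% polyacrylamide/8 M urea gels and band volumes integrated to give fractional saturation. Apparent K was taken as the peptide concentration at 50% saturation. Hill coefficient came from the slope of a least-squares Hill plot using at least six points.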

In assay [2] the test system is Nucleic Acid. Put plainly: Binding affinity to 5^-TTTC-3^ sequence of [32P] labeled DNA at 2 uM after 120 mins by DNase1 foot printing. An outline of the steps:
as §1

The subject of assay [3] is Nucleic Acid. Description: Binding affinity to 5^-TTTTCTCC-3^ sequence of [32P] labeled DNA at 2 uM after 120 mins by DNase1 foot printing. An outline of the steps: as §1
In assay [4] the test system is Nucleic Acid. Put plainly: Binding affinity to 13-mer DNA duplex U4A-L4T assessed as conformational change after 60 mins by circular dichroism. An outline of the steps: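 CD spectra were recorded at 37 °C after 60 min incubation. Difference spectra were obtained by subtracting the duplex-alone and peptide-alone contributions.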
In assay [5] the test system is Nucleic Acid. Description: Binding affinity to 5^-GAGAAAATACC-3^ sequence of [32P] labeled DNA at 2 uM after 120 mins by DNase1 foot printing. An outline of the steps: as §1
Assay [6] concerns Nucleic Acid. Description: Binding affinity to 5^-TTTTCTC-3^ sequence of [32P] labeled DNA at 2 uM after 120 mins by DNase1 foot printing. An outline of the steps: as §1
In assay [7] the test system is Nucleic Acid. Put plainly: Binding affinity to 5^-TTTCACA-3^ sequence of [32P] labeled DNA at 2 uM after 120 mins by DNase1 foot printing. An outline of the steps: as §1
Assay [8] concerns Nucleic Acid. Description: Binding affinity to 5^-ATTTTCTCC-3^ sequence of [32P] labeled DNA at 2 uM after 120 mins by DNase1 foot printing. An outline of the steps: as §1

The source made the active and inactive calls. No cut-off for these calls is given here. Starred links: 1 amine or outer side, 2 acyl side, 3 side chain; linkers in the order of their positions; H or OH if unused. Non-standard residues stand in square brackets, D forms with d. Residues, ends and D or L forms follow the SMILES beside them. X1 = Cn1cc(N[*:1])cc1C(=O)[*:2]

Take `Cn1cc(NC(=O)c2cc(NC(=O)C(CCCCN)NC(=O)[C@H](CCCNC(=N)N)NC(=O)[C@@H]3C[C@@H](O)CN3C(=O)[C@@H](N)Cc3cnc[nH]3)cn2C)cc1C(=O)Nc1cc(C(=O)Nc2cc(C(=O)N[C@@H](CCCCN)C(=O)N[C@@H](CCCNC(=N)N)C(N)=O)n(C)c2)n(C)c1` (single isomer, unassigned): the Ka amounted to 4.7e+06 M⁻¹ in assay [1], 1.4e+06 M⁻¹ in assay [2] and 3.6e+06 M⁻¹ in assay [3]. The outcome in assay [4] was Active.
For `Cn1cc(NC(=O)c2cc(NC(=O)[C@H](CCCCN)NC(=O)[C@H](CCCNC(=N)N)NC(=O)[C@@H]3CCCN3C(=O)[C@@H](N)Cc3cnc[nH]3)cn2C)cc1C(=O)Nc1cc(C(=O)Nc2cc(C(=O)N[C@@H](CCCCN)C(=O)N[C@@H](CCCNC(=N)N)C(N)=O)n(C)c2)n(C)c1` (H-HPRK[X1][X1][X1][X1]KR-NH2), the Ka in assay [5] is 2.7e+06 M⁻¹; in assay [6], 3.4e+06 M⁻¹. In assay [4], the Activity result is “Dose-dependent effect”.
As for `Cn1cc(NC(=O)c2cc(NC(=O)[C@H](CCCCN)NC(=O)[C@H](CCCNC(=N)N)NC(=O)[C@@H]3CCCN3C(=O)[C@@H](N)Cc3cnc[nH]3)cn2C)cc1C(=O)Nc1cc(C(=O)Nc2cc(C(=O)N[C@@H](CCCNC(=N)N)C(N)=O)n(C)c2)n(C)c1`, the Ka came to 8.4e+06 M⁻¹ in assay [7] and 9.7e+06 M⁻¹ in assay [8]. Besides, the outcome in assay [4] was Active.

(Values after ChEMBL document CHEMBL1156208, “Novel DNA-peptide interaction networks” (Bioorg Med Chem, 2010).)
